The record followed here is ChEMBL document CHEMBL1159336, “Nodulisporic acids C, C1, and C2: a series of D-ring-opened nodulisporic acids from the fungus Nodulisporium sp” (2003).

Holding throughout (type): functional
Test [1] relates to Aedes aegypti. Put plainly: Insecticidal activity against Aedes aegypti. The essentials: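 Mosquito larvae were exposed to test compounds and killing was scored. Activity is reported as the LD90 in ng/mL.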
Test [2] deals with Lucilia sericata. Put plainly: Insecticidal activity against Lucilia sericata. The essentials:
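Blowfly larvae were exposed to test compounds and killing was scored. Activity is reported as the LD90 in ng/mL.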

Test [3] has as its system Ctenocephalides felis. Put plainly: Insecticidal activity against Ctenocephalides felis.

`C=C(C)[C@H]1C(=O)c2c3c(cc4c5c(n1c24)[C@@]1(C)C(CC[C@H]2[C@](C)(/C=C/C=C(\C)C(=O)O)[C@@H](O)CC[C@@]21C)C5)C1=CC(C)(C)OC(C)(C)C1[C@@H]3O` (stereo not given in full) [NOD ACID A]: the figures for the LD90 in test [1], in test [2] and in test [3] were 500 ng/mL, 300 ng/mL and 1 µg/mL, respectively.

As to IVERMECTIN, the LD90 was found to be 5 ng/mL in test [1], 40 ng/mL in test [2] and 10 µg/mL in test [3].

Regarding `C=C(C)[C@H]1C(=O)c2c3c(cc4c5c(n1c24)[C@@]1(C)[C@@H](CC[C@@H]2[C@]1(C)CC[C@]1(O)O[C@H](C(O)C(C)C(=O)O)C[C@@]21C)C5)C1=CC(C)(C)OC(C)(C)[C@H]1[C@@H]3O` (stereo not given in full) [NODULISPORIC ACID A2], the LD90 came to 800 ng/mL in test [1], 600 ng/mL in test [2] and 10 µg/mL in test [3].

Consider `CN1C(=O)[C@]23C[C@H]4C(C)(C)[C@@]5(C[C@@]41CN2CC[C@@]3(C)O)C(=O)Nc1cc2c(cc15)OC(C)(C)C=CO2` [PARAHERQUAMIDE], for which the LD90 in test [1] is 50000 ng/mL; in test [2], 50000 ng/mL; in test [3], >100 µg/mL.

On to `CC(C)=CCc1c2c(cc3c4c([nH]c13)[C@@]1(C)[C@@H](CC[C@H]3[C@](C)(/C=C/C=C(\C)C(=O)[O-])[C@@H](O)CC[C@@]31C)C4)C1=CC(C)(C)OC(C)(C)[C@H]1[C@@H]2O.[Na+]` [NODULISPORIC ACID C SODIUM], for which the LD90 worked out at 10000 ng/mL in test [1], 10500 ng/mL in test [2] and 10 µg/mL in test [3].

As for `C=C(C)[C@H]1C(=O)c2c3c(cc4c5c(n1c24)[C@@]1(C)[C@@H](CC[C@@H]2[C@]1(C)CC[C@]1(O)O[C@H](/C=C(\C)C(=O)O)C[C@@]21C)C5)C1=CC(C)(C)OC(C)(C)[C@H]1[C@@H]3O` [NODULISPORIC ACID A1], the values for the LD90 in test [1], in test [2] and in test [3] were 200 ng/mL, 300 ng/mL and 5 µg/mL, respectively.

Consider `CC(C)=CCc1c2c(cc3c4c([nH]c13)[C@@]1(C)[C@@H](CC[C@@H]3[C@]1(C)CC[C@]1(O)O[C@H]([C@H](O)[C@H](C)C(=O)[O-])C[C@@]31C)C4)C1=CC(C)(C)OC(C)(C)[C@H]1[C@@H]2O.[Na+]`, for which, in test [3], the LD90 was >100 µg/mL.

With `CC(C)=CCc1c2c(cc3c4c([nH]c13)[C@@]1(C)[C@@H](CC[C@@H]3[C@]1(C)CC[C@]1(O)O[C@H](/C=C(\C)C(=O)[O-])C[C@@]31C)C4)C1=CC(C)(C)OC(C)(C)[C@H]1[C@@H]2O.[Na+]` [NODULISPORIC ACID C1], the LD90 in test [3] is >100 µg/mL.
